{"source": "ChEMBL document CHEMBL2331117", "about": "(J Med Chem, 2013)", "key": {"[1]": {"experiment": "Cmax in CD rat at 3 mg/kg, iv", "format": "ADME, organism-based", "parameters": "dose 3 mg/kg, route intravenous", "conditions": "in vivo", "in_short": "(§1)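 Single-dose PK: female athymic nude mice (10 mg/kg), female CD rats and male beagle dogs (3 mg/kg), male cynomolgus monkeys (3 mg/kg), given iv and by oral gavage. Solution in EPW (5% ethanol/45% PEG400/water), with 1:2 HCl (m/m) for mouse, rat and dog and 1:1.5 HCl (m/m) for monkey. Plasma levels followed over 24 h.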"}, "[2]": {"experiment": "Cmax in cynomolgus monkey at 3 mg/kg, po", "format": "ADME, organism-based, Macaca fascicularis", "parameters": "dose 3 mg/kg, route oral", "conditions": "in vivo", "in_short": "as §1"}, "[3]": {"molecular_target": "Serine/threonine-protein kinase Chk1 (Homo sapiens, UniProt O14757)", "sequence (O14757 whole entry)": "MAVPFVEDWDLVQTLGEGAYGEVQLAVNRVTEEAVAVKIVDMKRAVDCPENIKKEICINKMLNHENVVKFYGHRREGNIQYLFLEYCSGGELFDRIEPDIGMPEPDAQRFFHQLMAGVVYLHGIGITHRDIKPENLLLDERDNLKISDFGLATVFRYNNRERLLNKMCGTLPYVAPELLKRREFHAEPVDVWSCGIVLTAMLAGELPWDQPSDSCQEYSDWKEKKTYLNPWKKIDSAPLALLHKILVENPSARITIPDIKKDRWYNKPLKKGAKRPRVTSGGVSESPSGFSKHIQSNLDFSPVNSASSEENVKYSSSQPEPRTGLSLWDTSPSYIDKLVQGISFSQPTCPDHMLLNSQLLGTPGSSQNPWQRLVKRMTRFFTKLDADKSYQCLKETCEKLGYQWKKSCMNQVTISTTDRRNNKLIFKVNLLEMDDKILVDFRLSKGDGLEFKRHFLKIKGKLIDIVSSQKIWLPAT", "experiment": "Inhibition of CHK1 (unknown origin)"}, "[4]": {"molecular_target": "Serine/threonine-protein kinase mTOR (Rattus norvegicus) (UniProt P42346)", "experiment": "Reversible inhibition of mTOR (unknown origin) assessed as enzyme recovery measured after dilution in presence of ATP relative to untreated control", "conditions": "Homo sapiens"}, "[5]": {"experiment": "Cmax in Beagle dog at 3 mg/kg, iv", "format": "ADME, organism-based, Canis lupus familiaris", "parameters": "dose 3 mg/kg, route intravenous", "conditions": "in vivo", "in_short": "as §1"}, "Mus musculus [6]": {"test_system": "Mus musculus", "experiment": "In vivo inhibition of mTORC1-mediated phosphorylation of pS6 at (serine 240/244) in human PC3 cells xenografted into athymic nude mouse at 100 mg/kg, po after 8 hrs by Western blotting analysis relative to control", "format": "functional", "conditions": "PC-3, 8 h", "in_short": "(§2)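 PC-3 cells grown in DMEM with 20% FBS were implanted subcutaneously at 3 × 10^6 cells in ice-cold HBSS into the hindflank of 5−8 week old male nude mice. At tumor size 200−500 mg, mice received a single oral dose of 100 mg/kg. Plasma and tumors were collected at 1, 4, 8, 16, 24 and 32 h. Tumor lysates from each group (n = 5) were pooled. Phospho-proteins were quantified by Western blot and normalized to α-tubulin.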"}, "[7]": {"experiment": "Cmax in Beagle dog at 3 mg/kg, po", "format": "ADME, organism-based, Canis lupus familiaris", "parameters": "dose 3 mg/kg, route oral", "conditions": "in vivo", "in_short": "as §1"}, "Mus musculus [8]": {"test_system": "Mus musculus", "experiment": "In vivo inhibition of mTORC1-mediated phosphorylation of 4EBP1 at ([…]) in human PC3 cells xenografted into athymic nude mouse at 100 mg/kg, po after 24 hrs by Western blotting analysis relative to control", "format": "functional", "conditions": "PC-3, 24 h", "in_short": "as §2"}, "[9]": {"experiment": "Tmax in CD rat at 3 mg/kg, po", "format": "ADME, organism-based", "parameters": "dose 3 mg/kg, route oral", "conditions": "in vivo"}, "[10]": {"experiment": "Plasma protein binding in monkey at 5 uM", "format": "ADME, cell-free, Macaca mulatta", "conditions": "rhesus monkey, read-out: PPB (converted)"}, "[11]": {"experiment": "Plasma concentration in mouse at 100 mg/kg, po after 4 hrs", "format": "ADME, organism-based", "parameters": "dose 100 mg/kg, route oral"}, "[12]": {"experiment": "Plasma concentration in athymic mouse plasma xenografted with human MCF7 cells at 100 mg/kg, po after 16 hrs", "format": "ADME, organism-based", "parameters": "dose 100 mg/kg, route oral", "in_short": "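MCF-7 cells (5 × 10^6, in 50% cold HBSS/50% growth-factor-reduced matrigel) were implanted subcutaneously in the hindflank of 5–8 week old female nude mice. At 40–150 mg tumour size, mice received a single oral dose of 100 mg/kg, and plasma was sampled at the listed times after dosing.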"}, "[13]": {"experiment": "AUC (0 to infinity) in CD rat at 3 mg/kg, po", "format": "ADME, organism-based", "parameters": "time infinity, dose 3 mg/kg, route oral", "conditions": "plasma", "in_short": "as §1"}, "[14]": {"experiment": "Oral bioavailability in Beagle dog at 3 mg/kg", "format": "ADME, organism-based, Canis lupus familiaris", "conditions": "in vivo", "in_short": "(§3)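 For single-dose PK, compound was given intravenously and by oral gavage as a solution in EPW (5% ethanol/45% PEG400/water + 1:2 HCl m/m). Doses were 10 mg/kg in female athymic nude mice and 3 mg/kg in female CD rats and male beagle dogs.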"}, "[15]": {"molecular_target": "Phosphatidylinositol 4,5-bisphosphate 3-kinase catalytic subunit beta isoform (Homo sapiens, UniProt P42338)", "sequence (P42338 whole entry, canonical isoform)": "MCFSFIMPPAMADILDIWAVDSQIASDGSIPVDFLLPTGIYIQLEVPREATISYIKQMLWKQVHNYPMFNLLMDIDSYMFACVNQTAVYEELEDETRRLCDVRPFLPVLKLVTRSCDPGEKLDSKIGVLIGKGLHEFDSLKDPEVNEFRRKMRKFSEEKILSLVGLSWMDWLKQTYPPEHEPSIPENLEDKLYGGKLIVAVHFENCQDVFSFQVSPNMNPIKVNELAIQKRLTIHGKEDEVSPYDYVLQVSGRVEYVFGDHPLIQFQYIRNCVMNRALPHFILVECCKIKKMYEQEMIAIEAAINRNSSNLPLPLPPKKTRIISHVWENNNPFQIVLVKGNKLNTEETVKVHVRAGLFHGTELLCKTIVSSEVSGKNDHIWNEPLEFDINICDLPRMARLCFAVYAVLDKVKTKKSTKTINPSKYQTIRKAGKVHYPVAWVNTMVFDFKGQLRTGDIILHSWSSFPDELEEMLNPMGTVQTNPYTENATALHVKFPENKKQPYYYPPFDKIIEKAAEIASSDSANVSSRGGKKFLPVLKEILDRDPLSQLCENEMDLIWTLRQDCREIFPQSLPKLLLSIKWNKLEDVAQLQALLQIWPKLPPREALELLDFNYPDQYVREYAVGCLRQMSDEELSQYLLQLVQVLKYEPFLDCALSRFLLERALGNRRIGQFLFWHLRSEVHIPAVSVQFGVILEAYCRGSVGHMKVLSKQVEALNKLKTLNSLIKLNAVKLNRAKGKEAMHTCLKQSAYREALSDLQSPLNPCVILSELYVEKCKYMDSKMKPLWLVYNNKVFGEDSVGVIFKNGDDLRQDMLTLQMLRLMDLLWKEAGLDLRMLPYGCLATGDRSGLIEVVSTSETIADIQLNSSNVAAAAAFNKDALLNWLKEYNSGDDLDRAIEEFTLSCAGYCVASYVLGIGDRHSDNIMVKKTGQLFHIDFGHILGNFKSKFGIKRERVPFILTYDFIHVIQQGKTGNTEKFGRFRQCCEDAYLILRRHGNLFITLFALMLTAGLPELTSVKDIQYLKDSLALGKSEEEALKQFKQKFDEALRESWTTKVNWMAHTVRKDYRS", "experiment": "Inhibition of PI3Kbeta (unknown origin)"}, "Mus musculus [16]": {"test_system": "Mus musculus", "experiment": "In vivo inhibition of mTORC2-mediated phosphorylation of AKT at […] in human MCF7 cells xenografted into athymic nude mouse at 100 mg/kg, po after 16 hrs by Western blotting analysis relative to control", "format": "functional", "conditions": "MCF7, 16 h", "in_short": "(§4)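 MCF-7 cells (DMEM, 10% FBS) were implanted subcutaneously at 5 × 10^6 cells in 50% cold HBSS/50% growth-factor-reduced matrigel into the hindflank of 5−8 week old female nude mice. At tumor size 40−150 mg, mice received a single oral dose of 100 mg/kg. Tumor lysates were pooled per group. Phospho-AKT (S473, T308), p70S6K (T389), S6 (S240/244) and 4E-BP1 (T37/46) were measured by Western blot normalized to α-tubulin.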"}, "Mus musculus [17]": {"test_system": "Mus musculus", "experiment": "In vivo inhibition of mTORC2-mediated phosphorylation of AKT at serine 473 in human MCF7 cells xenografted into athymic nude mouse at 100 mg/kg, po after 8 hrs by Western blotting analysis relative to control", "format": "functional", "conditions": "MCF7, 8 h", "in_short": "as §4"}, "Mus musculus [18]": {"test_system": "Mus musculus", "experiment": "In vivo inhibition of mTORC2-mediated phosphorylation of AKT at serine 473 in human PC3 cells xenografted into athymic nude mouse at 100 mg/kg, po after 4 hrs by Western blotting analysis relative to control", "format": "functional", "conditions": "PC-3, 4 h", "in_short": "as §2"}, "[19]": {"molecular_target": "Tyrosine-protein kinase JAK2 (Homo sapiens, UniProt O60674)", "sequence (O60674 whole entry)": "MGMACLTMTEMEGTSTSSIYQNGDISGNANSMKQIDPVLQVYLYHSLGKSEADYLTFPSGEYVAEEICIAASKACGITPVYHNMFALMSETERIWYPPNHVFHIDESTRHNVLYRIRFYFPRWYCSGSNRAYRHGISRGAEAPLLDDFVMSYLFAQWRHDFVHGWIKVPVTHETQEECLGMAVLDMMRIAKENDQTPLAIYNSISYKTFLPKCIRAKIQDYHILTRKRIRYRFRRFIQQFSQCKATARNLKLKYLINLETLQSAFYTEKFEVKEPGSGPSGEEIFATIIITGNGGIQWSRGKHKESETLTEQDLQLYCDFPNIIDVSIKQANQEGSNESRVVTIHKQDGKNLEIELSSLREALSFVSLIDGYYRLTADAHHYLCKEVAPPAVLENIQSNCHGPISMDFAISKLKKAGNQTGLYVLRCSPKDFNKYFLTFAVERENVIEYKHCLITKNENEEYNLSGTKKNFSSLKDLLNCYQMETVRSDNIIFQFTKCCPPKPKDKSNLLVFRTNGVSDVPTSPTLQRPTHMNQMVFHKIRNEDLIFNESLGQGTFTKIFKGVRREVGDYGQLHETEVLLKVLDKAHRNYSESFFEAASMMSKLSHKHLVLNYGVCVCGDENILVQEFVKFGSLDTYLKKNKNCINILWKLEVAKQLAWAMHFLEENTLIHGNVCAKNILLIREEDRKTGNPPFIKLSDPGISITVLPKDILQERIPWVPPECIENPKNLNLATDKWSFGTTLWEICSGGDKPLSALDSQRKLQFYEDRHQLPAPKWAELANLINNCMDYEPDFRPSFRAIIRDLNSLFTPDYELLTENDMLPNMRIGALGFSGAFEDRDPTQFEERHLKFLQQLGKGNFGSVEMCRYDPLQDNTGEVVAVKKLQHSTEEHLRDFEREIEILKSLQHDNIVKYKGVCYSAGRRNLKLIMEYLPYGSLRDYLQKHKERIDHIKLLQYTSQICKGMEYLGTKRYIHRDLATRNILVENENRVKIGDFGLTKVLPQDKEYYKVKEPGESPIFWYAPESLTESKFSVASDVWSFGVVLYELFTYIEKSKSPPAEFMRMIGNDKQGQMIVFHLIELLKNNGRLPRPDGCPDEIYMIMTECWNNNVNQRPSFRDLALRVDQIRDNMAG", "experiment": "Inhibition of JAK2 (unknown origin)"}, "Mus musculus [20]": {"test_system": "Mus musculus", "experiment": "Toxicity in athymic nude mouse assessed as body weight gain at 50 mg/kg, po relative to control", "format": "organism-based", "parameters": "dose 50 mg/kg, route oral", "conditions": "in vivo"}, "[21]": {"experiment": "Clearance in cynomolgus monkey at 3 mg/kg, iv", "format": "ADME, organism-based, Macaca fascicularis", "parameters": "dose 3 mg/kg, route intravenous", "conditions": "in vivo", "in_short": "as §1"}, "[22]": {"molecular_target": "Phosphatidylinositol 4,5-bisphosphate 3-kinase catalytic subunit alpha isoform (Homo sapiens, UniProt P42336)", "sequence (P42336 whole entry, canonical isoform)": "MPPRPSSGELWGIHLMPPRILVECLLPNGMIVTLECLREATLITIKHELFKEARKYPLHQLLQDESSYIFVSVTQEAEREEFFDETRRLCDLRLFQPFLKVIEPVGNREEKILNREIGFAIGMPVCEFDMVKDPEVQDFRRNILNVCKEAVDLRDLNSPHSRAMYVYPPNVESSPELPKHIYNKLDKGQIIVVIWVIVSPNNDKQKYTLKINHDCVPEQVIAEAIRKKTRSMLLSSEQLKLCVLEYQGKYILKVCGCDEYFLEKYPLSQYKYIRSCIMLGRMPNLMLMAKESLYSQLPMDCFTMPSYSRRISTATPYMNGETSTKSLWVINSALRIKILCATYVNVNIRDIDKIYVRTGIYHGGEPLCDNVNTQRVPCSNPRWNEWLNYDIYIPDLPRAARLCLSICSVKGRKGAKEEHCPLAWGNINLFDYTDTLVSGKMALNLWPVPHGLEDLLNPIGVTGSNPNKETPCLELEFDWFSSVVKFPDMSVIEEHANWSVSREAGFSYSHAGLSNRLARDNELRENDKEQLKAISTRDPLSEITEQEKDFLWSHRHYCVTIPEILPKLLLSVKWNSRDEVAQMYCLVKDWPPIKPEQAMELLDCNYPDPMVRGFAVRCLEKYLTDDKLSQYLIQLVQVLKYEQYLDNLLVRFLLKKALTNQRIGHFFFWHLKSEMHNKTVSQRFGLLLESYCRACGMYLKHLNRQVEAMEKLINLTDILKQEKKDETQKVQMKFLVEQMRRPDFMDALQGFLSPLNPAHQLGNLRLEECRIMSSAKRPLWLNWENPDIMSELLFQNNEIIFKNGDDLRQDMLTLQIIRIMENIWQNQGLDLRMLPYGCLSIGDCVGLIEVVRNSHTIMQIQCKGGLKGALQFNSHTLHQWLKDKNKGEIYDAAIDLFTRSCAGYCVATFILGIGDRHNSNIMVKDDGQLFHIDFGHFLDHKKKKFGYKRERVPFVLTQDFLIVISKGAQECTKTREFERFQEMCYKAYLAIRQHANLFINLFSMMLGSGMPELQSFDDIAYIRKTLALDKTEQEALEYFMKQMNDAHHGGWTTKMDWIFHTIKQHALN", "experiment": "Inhibition of PI3Kalpha (unknown origin)", "in_short": "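PI3Kα activity was read as the percentage of ATP consumed, by luciferase–luciferin chemiluminescence (Kinase-Glo). The reaction ran about 2 h at ambient temperature, with ATP consumption kept to 40–60%. Values are the mean of n ≥ 2.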"}, "[23]": {"experiment": "Kinetic solubility of the compound", "format": "physicochemical", "conditions": "read-out: Kinetic_solubility"}, "[24]": {"experiment": "Cmax in athymic nude mouse at 10 mg/kg, iv", "format": "ADME, organism-based", "parameters": "dose 10 mg/kg, route intravenous", "conditions": "in vivo", "in_short": "as §1"}, "Mus musculus [25]": {"test_system": "Mus musculus", "experiment": "In vivo inhibition of mTORC1-mediated phosphorylation of 4EBP1 at ([…]) in human PC3 cells xenografted into athymic nude mouse at 100 mg/kg, po after 16 hrs by Western blotting analysis relative to control", "format": "functional", "conditions": "PC-3, 16 h", "in_short": "as §2"}, "[26]": {"experiment": "Half life in Beagle dog at 3 mg/kg, iv", "format": "ADME, organism-based, Canis lupus familiaris", "parameters": "dose 3 mg/kg, route intravenous", "conditions": "in vivo", "in_short": "as §1"}, "[27]": {"experiment": "Oral bioavailability in CD rat at 3 mg/kg", "format": "ADME, organism-based", "conditions": "in vivo", "in_short": "as §3"}, "[28]": {"experiment": "Drug uptake in tumor of athymic mouse xenografted with human MCF7 cells at 100 mg/kg, po after 24 hrs", "format": "ADME, organism-based, Neoplasm", "parameters": "dose 100 mg/kg, route oral", "conditions": "in vivo, BLD = below limit of detection"}, "[29]": {"experiment": "Plasma concentration in athymic mouse plasma xenografted with human PC3 cells at 100 mg/kg, po after 16 hrs", "format": "ADME, organism-based, PC-3", "parameters": "dose 100 mg/kg, route oral"}, "[30]": {"molecular_target": "Proto-oncogene tyrosine-protein kinase Src (Homo sapiens, UniProt P12931)", "sequence (P12931 2-536 limits assumed)": "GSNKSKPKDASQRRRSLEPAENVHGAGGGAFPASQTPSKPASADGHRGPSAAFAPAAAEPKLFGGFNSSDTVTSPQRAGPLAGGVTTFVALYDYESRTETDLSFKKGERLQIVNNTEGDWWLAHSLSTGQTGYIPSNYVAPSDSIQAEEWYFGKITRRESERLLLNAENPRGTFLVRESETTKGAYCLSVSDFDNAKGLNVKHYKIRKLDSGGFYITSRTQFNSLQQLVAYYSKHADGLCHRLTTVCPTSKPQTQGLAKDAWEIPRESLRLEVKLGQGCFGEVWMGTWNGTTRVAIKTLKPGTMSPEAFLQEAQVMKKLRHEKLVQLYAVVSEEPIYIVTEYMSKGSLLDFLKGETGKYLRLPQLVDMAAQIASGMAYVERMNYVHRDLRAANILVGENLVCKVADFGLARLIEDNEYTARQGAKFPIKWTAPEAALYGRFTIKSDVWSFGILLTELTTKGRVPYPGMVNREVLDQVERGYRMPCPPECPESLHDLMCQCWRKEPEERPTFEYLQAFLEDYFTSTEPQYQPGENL", "experiment": "Inhibition of SRC (unknown origin)"}, "Mus musculus [31]": {"test_system": "Mus musculus", "experiment": "In vivo inhibition of mTORC2-mediated phosphorylation of AKT at serine 473 in human MCF7 cells xenografted into athymic nude mouse at 100 mg/kg, po after 16 hrs by Western blotting analysis relative to control", "format": "functional", "conditions": "MCF7, 16 h", "in_short": "as §4"}}, "note": "Calls of active or inactive are those of the source. The calls are words filed in the database; no cut-off is given here.", "data": [{"smiles": "Cc1c(C(=O)N2CCOc3ccc(-c4ccc(N)nc4)cc3C2)ccc(S(C)(=O)=O)c1F", "values": [{"measurement": "Cmax", "setting": "[1]", "result": 4.12, "unit": "µM"}, {"measurement": "Cmax", "setting": "[2]", "result": 0.25, "unit": "µM"}, {"measurement": "IC50", "setting": "[3]", "result": "> 3.5", "unit": "µM"}, {"measurement": "inhibition", "setting": "[4]", "result": "inactive"}, {"measurement": "Cmax", "setting": "[5]", "result": 2.28, "unit": "µM"}, {"measurement": "inhibition in vivo at 100 mg/kg", "setting": "Mus musculus [6]", "result": 91, "unit": "%"}, {"measurement": "Cmax", "setting": "[7]", "result": 1.66, "unit": "µM"}, {"measurement": "inhibition in vivo at 100 mg/kg", "setting": "Mus musculus [8]", "result": 19, "unit": "%"}, {"measurement": "Tmax", "setting": "[9]", "result": 0.5, "unit": "h"}, {"measurement": "fraction unbound at 5 µM", "setting": "[10]", "result": 0.1}, {"measurement": "concentration at 4 h", "setting": "[11]", "result": 17.8, "unit": "µM"}, {"measurement": "concentration at 16 h", "setting": "[12]", "result": 2.08, "unit": "µM"}, {"measurement": "AUC(0-inf)", "setting": "[13]", "result": 0.952, "unit": "µM·h"}, {"measurement": "bioavailability", "setting": "[14]", "result": 69.6, "unit": "%"}, {"measurement": "IC50", "setting": "[15]", "result": "> 5", "unit": "µM"}, {"measurement": "inhibition in vivo at 100 mg/kg", "setting": "Mus musculus [16]", "result": 43, "unit": "%"}, {"measurement": "inhibition in vivo at 100 mg/kg", "setting": "Mus musculus [17]", "result": 89, "unit": "%"}, {"measurement": "inhibition in vivo at 100 mg/kg", "setting": "Mus musculus [18]", "result": 81, "unit": "%"}, {"measurement": "IC50", "setting": "[19]", "result": "> 3.5", "unit": "µM"}, {"measurement": "Activity", "setting": "Mus musculus [20]", "result": 2.2, "unit": "%"}, {"measurement": "clearance", "setting": "[21]", "result": 84.2, "unit": "mL/min/kg"}, {"measurement": "IC50", "setting": "[22]", "result": "> 3", "unit": "µM"}, {"measurement": "solubility kinetic", "setting": "[23]", "result": 232, "unit": "µM"}, {"measurement": "Cmax", "setting": "[24]", "result": 9.14, "unit": "µM"}, {"measurement": "inhibition in vivo at 100 mg/kg", "setting": "Mus musculus [25]", "result": 51, "unit": "%"}, {"measurement": "half-life", "setting": "[26]", "result": 6.11, "unit": "h"}, {"measurement": "bioavailability", "setting": "[27]", "result": 25.6, "unit": "%"}, {"measurement": "Drug uptake", "setting": "[28]", "result": "BLD"}, {"measurement": "concentration at 16 h", "setting": "[29]", "result": 6.17, "unit": "µM"}, {"measurement": "IC50", "setting": "[30]", "result": "> 3.5", "unit": "µM"}, {"measurement": "inhibition in vivo at 100 mg/kg", "setting": "Mus musculus [31]", "result": 69, "unit": "%"}]}]}
